Laboratory results as given in ChEMBL document CHEMBL1151482, “Phenolic constituents from the stem bark of Magnolia officinalis” (J Nat Prod, 2009).
In brackets after ≈: the same amount, converted by molar mass.

What was measured:
BV-2 = test: Antiinflammatory activity in mouse BV2 cells assessed as inhibition of LPS-induced NO production after 24 hrs by Griess reagent method; assay type: functional, cell-based; conditions: BV-2, 24 h
In short: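 Microglial BV2 cells treated with test agents, then stimulated with LPS (0.5 µg/mL); nitrite accumulated in medium over 24 h measured with Griess reagent as NO readout; IC50 taken from concentration-response curves.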

[1] = system: Radical scavenging activity; test: Antioxidant activity assessed as DPPH free radical scavenging activity; assay type: functional
In short: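 Diluted drugs combined with DPPH solution in microplate; absorbance read at 517 nm; IC50 derived from concentration-response curves.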

[2] = Inhibition of NADPH oxidase-mediated ROS production in LPS-stimulated mouse BV2 cells after 20 mins by flow cytometry; assay type: cell-based; conditions: BV-2, 20 min
In short: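 BV2 cells preloaded with 2′,7′-dichlorofluorescin diacetate, exposed to test agents for 20 min, then LPS-stimulated; H2O2 quantified 30 min later by flow cytometry, expressed as mean channel fluorescence; IC50 from concentration-response curves.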

| IC50 (BV-2) [µg/mL] | IC50 [1] [µg/mL] | IC50 [2] [µg/mL] | Structure (SMILES) |
| --- | --- | --- | --- |
| 9.2 (≈ 36.2 µM) | – | – | C=CCc1ccc(O)c(-c2cc(C=O)ccc2O)c1 [MAGNALDEHYDE] |
| 0.5 (≈ 2.06 µM) | 27.6 (≈ 114 µM) | 20.6 (≈ 85 µM) | C=CCc1cc(-c2cc(O)ccc2O)ccc1O [MAGNATRIOL B] |
| 1.2 (≈ 4.95 µM) | 21.6 (≈ 89.2 µM) | – | C=CCc1ccc(O)c(-c2cc(O)ccc2O)c1 [RANDAIOL] |
